Rows were chosen to be rich in hits. Some 2.1% of all compounds tested hit in one or more screens of this group.
UCH37 DUB inh – blocks the human deubiquitinase UCH37; purified proteasome/UCH37, Ub-AMC cleavage fluorescence; inhibition, % (no concentration beside the values); 0.33% of 330,000 active; AID 588478;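 active means mean inhibition over replicate wells above about 20%, limit read from the data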
Target sequence (Q9Y5K5 whole entry, looked up): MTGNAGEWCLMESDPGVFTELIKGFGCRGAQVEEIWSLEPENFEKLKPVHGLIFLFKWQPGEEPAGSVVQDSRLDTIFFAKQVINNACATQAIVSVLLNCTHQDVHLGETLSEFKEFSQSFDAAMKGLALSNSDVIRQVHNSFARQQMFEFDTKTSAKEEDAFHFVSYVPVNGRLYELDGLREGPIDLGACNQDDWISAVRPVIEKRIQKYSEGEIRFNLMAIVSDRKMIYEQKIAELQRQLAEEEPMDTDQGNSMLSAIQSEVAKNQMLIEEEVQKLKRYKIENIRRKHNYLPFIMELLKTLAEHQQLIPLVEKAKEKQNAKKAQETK
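Reagent: Ub-AMC substrate; assay system: Proteasome-associated human UCH37 deubiquitinase; controls: no-proteasome and no-compound wells; read-out: % inhibition of Ub-AMC cleavage fluorescence; timing: 30 min preincubation with enzyme, 25 min cleavage at room temperature; signal: AMC fluorescence from Ub-AMC cleavage, excitation 355 nm, emission 460 nm; buffer or medium: Tris-HCl pH 7.4 plus ovalbumin, ATP-MgCl2, DTT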
PfG6PD inh – PfG6PD (Plasmodium falciparum) enzyme inhibition; 0.78% of 350,000 active; PfGluPho enzyme, NADPH resazurin-diaphorase fluorescence; inhibition, % at 20 µM;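 active means inhibition reaching at least a set limit at 20 µM in the primary screen, cut at about 59% in these data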
HKDC1 inh – blocks human hexokinase HKDC1 activity; Q2TB90; recombinant HKDC1, G6PDH/diaphorase resazurin coupled fluorescence; inhibition, % at 20 µM; 0.16% of 340,000 active; AID 493160;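 active means inhibition above about 35% when tested at 20 µM, limit read from the data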
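Test system: HK5 enzyme. Quantity: 5 µg/mL HK5 final. Reagent: glucose and ATP substrates. Schedule: 90 min reaction incubation at room temperature, dark. Technique: resazurin-to-resorufin fluorescence via G6PDH and diaphorase coupling, 525/613 nm. Control set: DMSO wells with and without enzyme mix.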
Beta2AR agonist – agonists of human beta-2 adrenergic receptor inducing internalization. P07550. response, % (concentration not given with the values). Am2.2-beta2AR cells, FAP receptor internalization, flow cytometry. 0.43% of 340,000 active;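 active means response above a set limit, near 3 SD of response in nonfluorescent compounds, cut at about 42% in these data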
H9c2 protect – modulators protecting cardiomyocytes from myocardial damage. H9c2 cardiomyocytes, H2O2 injury protection, ATPLite, 2 h. 0.63% of 360,000 active. protection from H2O2 cell death, % at 20 µM. AID 588492;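 active means compounds giving at least 50% protection of heart cells from peroxide-induced death in the single-dose screen, raw or plate-pattern-corrected value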
aDG glyco act – increases alpha dystroglycan glycosylation; Pro5-aDG cells, alpha-DG glycosylation AlphaScreen (IIH6); 0% Pro5, 100% B10-LARGE cell signal; activation, % at 10 µM; 0.22% of 360,000 active; AID 624168;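 active means activation of at least 8% versus controls, or a plate z-score of at least 8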;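 further: Pro5 are CHO cells carrying HIG-tagged alpha-DG that lacks glycosylation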
A number is an active result; – = inactive; · = no result given.

SMILES | UCH37 DUB inh | PfG6PD inh | HKDC1 inh | Beta2AR agonist | H9c2 protect | aDG glyco act
CC(C)[C@H](NC(=O)c1ccccc1Cl)C(=O)Nc1nc(-c2ccccn2)cs1 | – | – | – | – | 70 | –
CN1CCN(CC#CC(C)(O)C2CC3C=CC2C3)CC1 (stereo not given) | 23 | – | – | – | – | –
Cc1cc(C)nc(NN=Cc2ccncc2)n1 | – | · | · | · | · | ·
COc1cccc(CNc2ccc3[nH]c(=O)[nH]c3c2)c1OCc1ccccc1 | – | – | – | – | – | –
N/C(=N\NC(=O)c1sccc1OCc1ccc(Cl)cc1Cl)c1ccccn1 | – | – | – | – | 55 | –
C(=N\Nc1nc2ccccc2[nH]1)/c1cccc2nccnc12 | · | – | – | – | 51 | –
COc1ccc(C(C(=O)NC2CCCCC2)N(Cc2cccs2)C(=O)Cc2c[nH]c3ccccc23)cc1OC (stereo not given) | – | – | – | – | 52.2 | –
CC(=O)Nc1ccc(SCC(=O)c2cc(C)n(CC(F)(F)F)c2C)cc1 | – | – | – | – | – | –
Cc1ccccc1N=Nc1ccc(O)c2ncccc12 | – | – | – | – | – | –
CCCCNc1c(-c2ccc(SC(C)CC)c(OC)c2)nc2ccc(Cl)cn12 (stereo not given) | – | – | – | 52 | – | –
CN1C(=O)N(C)C2(c3ccccc3)NC(=O)NC12c1ccccc1 (stereo not given) | – | – | – | – | – | –
CCOc1cc(/C=C(\C#N)C(=O)Nc2ccc(S(N)(=O)=O)cc2)ccc1OCCN1CCOCC1 | – | – | – | – | 56 | –
COc1cc2oc3ccc(C#Cc4ccc(N)cc4)cc3c(=O)c2cc1OC | – | – | – | – | 57 | –
CON=CC(=NNc1ccc(OC)cc1)C(=O)c1ccccc1 | – | · | · | · | · | ·
Cn1cc(C(=O)NN=Cc2ccc([N+](=O)[O-])cc2)c2ccccc21 | – | · | · | · | · | ·
CCCCNc1c(-c2ccc(-c3ccc(OC)cc3)c(OC)c2)nc2ccccn12 | – | – | – | 46 | – | –
Cc1ccc(/C=N/NC(=O)CSc2nc3ccccc3s2)o1 | · | – | – | – | – | –
CCOC(=O)CC1CCCCN1C(=O)c1cc(COc2cccc3cnccc23)on1 (stereo not given) | – | – | – | – | – | 6.7
O=C(Nc1nc(-c2ccccn2)cs1)c1ccccc1-n1cnnn1 | – | – | – | – | 63 | –
C=CCn1c(CNc2ccccc2)nnc1SCC(=O)NN=Cc1ccc(O)cc1O | – | · | · | · | · | ·
COc1ccc(OC)c(/C=C2\S/C(=N/NC(=O)c3ccc4ccccc4c3)NC2=O)c1 | – | – | – | – | 58 | –
COc1cccc(Nc2ncnc3c2cnn3-c2cccc(C)c2)c1 | – | – | – | – | – | –
COc1ccc(CC(=O)N(Cc2ccccc2)c2ccccc2)cc1S(=O)(=O)N1CCOCC1 | – | – | – | – | 69 | –
Cc1ccc(SCCC(=O)NN=Cc2ccccc2O)cc1 | – | · | · | · | · | ·
Cc1ccc(S(=O)(=O)N=C(c2ccc(F)cc2)N(C)C)cc1 | – | · | · | · | · | ·
SMILES | UCH37 DUB inh | PfG6PD inh | HKDC1 inh | Beta2AR agonist | H9c2 protect | aDG glyco act
CC(=O)N1CCc2cc(N=NC3=C(O)CC(C)(C)CC3=O)ccc21 | 24 | – | – | – | – | –
CC(=O)Nc1ccc(S(=O)(=O)N(C)CC(=O)NN=Cc2ccc(C(=O)O)cc2)cc1 | – | · | · | · | · | ·
COc1cc(C(=O)N/N=C/c2ccc(OC(=O)c3ccccc3)c(OC)c2)ccc1O | · | – | – | – | 52 | –
C=CCc1cccc(C=NNC(=O)C(=O)Nc2ccc(C)cc2)c1O | – | · | · | · | · | ·
CC(=O)c1ccc(-c2ccc(C(=O)Nc3nc(-c4ccccn4)cs3)o2)cc1 | – | – | – | – | 99 | –
Cc1nc2ccccc2c2oc(C(=O)Nc3ccc4c(c3)OCCO4)cc12 | – | – | – | – | 99.5 | –
O=C(Nc1nc(-c2ccccn2)cs1)c1ccc2c(c1)OCCO2 | – | – | – | – | – | –
Cn1cc(C(=O)c2ccc(Cl)cc2Cl)cc1C(=O)N/N=C(\N)COc1ccc(Cl)cc1Cl | · | – | – | – | 86 | –
C#CCOCCOCCOCCNc1nc(N2CCN(C(=O)CCCCCCCCCCNC(=O)Cn3cc(C[C@@H](C)O)nn3)CC2)nc(N2CCN(C(=O)CCCCCCCCCCNC(=O)[C@@H]([C@H](C)CC)n3cc(CCCCCN)nn3)CC2)n1 | – | – | – | 95.4 | – | –
O=C(NN=Cc1ccncc1)c1cnccn1 | – | · | · | · | · | ·
O=C(NCNC(=O)c1ccccc1)c1ccccc1 | – | – | – | 62.8 | – | –
CCc1ccc(NC2=NCC(c3ccccc3)S2)cc1 (stereo not given) | – | – | – | 66.6 | – | –
O=C1NC(=S)S/C1=C\c1ccc(SCc2ccco2)o1 | · | – | 51 | – | – | –
CN1CCN(c2ccc(NC(=O)c3ccc(-c4ccc(Cl)cc4)o3)cc2)CC1 | – | – | – | – | – | 5.5
COc1ccc2c(c1)c(C(=O)NN=Cc1cccc(Br)c1)c(C)n2C | – | · | · | · | · | ·
CCOC(=O)/C=C/C(=O)OCC(=O)Nc1cccc(Br)c1 | – | – | – | 43 | – | –
O=C1C=CC(=O)N1c1ccc(O)cc1 | – | – | – | – | – | –
COc1cccc(C=NNC(=O)c2nnn(-c3nonc3N)c2CN(C)c2ccccc2)c1 | – | · | · | · | · | ·
O=c1c2ccccc2oc2nc(-c3ccco3)n(Cc3ccccc3)c(=O)c12 | – | – | – | – | 63 | –
COc1cc(C=NNc2nc(C)cc(C)n2)cc(OC)c1OC | – | · | · | · | · | ·
COC(=O)CCSc1cc(NCCOC(C)=O)c([N+](=O)[O-])c2nonc12 | – | – | – | 62 | – | –
N#Cc1ccccc1OCC(=O)OCC(=O)c1ccc[nH]1 | – | – | – | – | – | –
COc1cc(C=NNc2nc(C)cc(C)n2)ccc1OC(=O)c1ccco1 | – | · | · | · | · | ·
Cc1ccccc1C1c2[nH]c3ccccc3c2C[C@H]2C(=O)N(c3ccccc3C(=O)NCCCN3CCOCC3)C(=O)N12 (stereo not given in full) | – | – | – | – | 55 | –
Cc1cc(=O)oc2cc(OCC(=O)NN=Cc3cc([N+](=O)[O-])ccc3O)ccc12 | – | · | · | · | · | ·
CC(=NN=Cc1cccc(F)c1)c1nnn(-c2nonc2N)c1C | – | · | · | · | · | ·
CCCc1cc(C(=O)NN=Cc2ccc(CC)s2)c2ccccc2n1 | – | · | · | · | · | ·
CCn1c(O)c(C=NN=Cc2ccccc2)c2ccc(C3=NNC(=O)CC3)cc21 | – | · | · | · | · | ·

From PubChem
